# Laboratory results: ChEMBL document CHEMBL1135898, “Synthesis and antimycobacterial activity of 6-arylpurines: the requirements for the N-9 substituent in active antimycobacterial purines” (J Med Chem, 2002)
# What was measured:
# Assay type in all cases: functional
# [1] = test system: Mycobacterium tuberculosis; experiment: Minimum Inhibitory Concentration against drug-resistant strain resistant to Isoniazid
# Outline: (§1)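 MICs by microplate alamar blue assay against M. tuberculosis strains resistant to isoniazid (ATCC 35822), rifampin (ATCC 35838), ethambutol, kanamycin or ciprofloxacin, drug-sensitive strain Erdman, and M. avium (ATCC 25291). MIC = minimum concentration giving 90% growth inhibition.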
# [2] = test system: Mycobacterium tuberculosis; experiment: Minimum Inhibitory Concentration against drug-resistant strain resistant to Rifampin; outline: as §1
# [3] = test system: Mycobacterium tuberculosis; experiment: Minimum Inhibitory Concentration against drug-resistant strain resistant to Ethambutol; outline: as §1
# [4] = test system: Mycobacterium tuberculosis; experiment: Minimum Inhibitory Concentration against drug-resistant strain resistant to Ciprofloxacin; outline: as §1
smiles,measurement,setting,value
Clc1nc(-c2ccco2)c2ncn(Cc3ccccc3)c2n1,MIC,[1],3.13 µg/mL
same,MIC,[2],1.56 µg/mL
same,MIC,[3],< 0.39 µg/mL
same,MIC,[4],< 0.39 µg/mL
